Published values from different studies.
Each line is one published result; the experiments were not run side by side.
EGFR: Epidermal growth factor receptor (EGFR, Homo sapiens, UniProt P00533)
EGFR del752-759: Epidermal growth factor receptor (EGFR, Homo sapiens, UniProt P00533, del752-759)
EGFR A750P/del747-749: Epidermal growth factor receptor (EGFR, Homo sapiens, UniProt P00533, A750P/del747-749)
EGFR del747-752/P753S: Epidermal growth factor receptor (EGFR, Homo sapiens, UniProt P00533, del747-752/P753S)
EGFR L861Q: Epidermal growth factor receptor (EGFR, Homo sapiens, UniProt P00533, L861Q)
EGFR del747-750/T751S: Epidermal growth factor receptor (EGFR, Homo sapiens, UniProt P00533, del747-750/T751S)
EGFR L858R: Epidermal growth factor receptor (EGFR, Homo sapiens, UniProt P00533, L858R)
EGFR G719S: Epidermal growth factor receptor (EGFR, Homo sapiens, UniProt P00533, G719S)
EGFR L858R/T790M: Epidermal growth factor receptor (EGFR, Homo sapiens, UniProt P00533, L858R/T790M)

With `O=C(NCC1CCOCC1)c1n[nH]cc1NC(=O)c1c(F)cccc1F` the remaining binding was 99% (EGFR; binding, competition with immobilised ligand; 1 µM).
`CN1CCN(c2ccc(Nc3nccc(-c4cccc([N+](=O)[O-])c4)n3)cc2C(F)(F)F)CC1` has a remaining binding of 74% (EGFR del752-759; binding; 10 µM).
`CO[C@@H](C)c1c(Nc2ccc([C@H](N(C)C(=O)C3CCS(=O)(=O)CC3)C(F)(F)F)cc2)cnc2cc(Cl)nn12` has a remaining binding of 99% (EGFR A750P/del747-749; cell-free assay, competition with immobilised ligand; 1 µM).
For `O=C(c1ccc(Nc2ncc(Cl)c(-c3cc4ccccc4s3)n2)cc1)N1CCC(N2CCCC2)CC1`, the remaining binding was 79% (EGFR del747-752/P753S; binding, competition with immobilised ligand; 1 µM).
For `F[C@@H]1CCN(c2nccc(-c3cnn4ncccc34)n2)C1`, the remaining binding was 93% (EGFR L861Q; binding; 1 µM).
The remaining binding of `O=C(Nc1c[nH]nc1C(=O)NC1CCNCC1)c1cc(F)cc(F)c1` is reported as 100% (EGFR L861Q; binding, competition with immobilised ligand; 1 µM).
With `O=C(c1ccc(Nc2nccc(-c3cc4ccccc4s3)n2)cc1)N1CCC(N2CCCC2)CC1` the remaining binding was 82% (EGFR del747-750/T751S; binding, competition with immobilised ligand; 1 µM).
For `O=C(N1CCS(=O)(=O)CC1)N1C[C@H](c2ccc(OC(F)(F)F)cc2)C[C@H](c2nc(C3CC3)no2)C1`, the remaining binding was 100% (Epidermal growth factor receptor (EGFR, Homo sapiens, UniProt P00533, T790M); cell-free assay, competition with immobilised ligand; 1 µM).
For `C[C@@H]1CN(c2ccc3ncc(-c4ccc5[nH]nc(C6CC6)c5c4)n3n2)C[C@H](C)O1`, the remaining binding was 31% (EGFR; binding, competition with immobilised ligand; 0.5 µM).
The remaining binding of `COc1cnc(Nc2cccc(S(N)(=O)=O)c2)nc1N1CCN(c2ccccc2)CC1` is reported as 89% (EGFR L858R; binding, competition with immobilised ligand; 1 µM).
`CNC(=O)c1ccc(Nc2ncc(C(F)(F)F)c(NCc3nccnc3N(C)S(C)(=O)=O)n2)cc1` has a remaining binding of 100% (EGFR L858R; cell-free assay, competition with immobilised ligand; 0.1 µM).
With `Nc1ncc2c(n1)-c1c([nH]c3ccc(C#CC4CC4)cc13)CCCC2` the remaining binding was 84% (EGFR A750P/del747-749; binding, competition with immobilised ligand; 1 µM).
`O=C(NC1CCC1)c1ccc2nc(-c3cccc(NS(=O)(=O)NCCN4CCCCC4)c3)cn2c1` gave a remaining binding of 100% (EGFR del747-750/T751S; cell-free assay, competition with immobilised ligand; 10 µM).
The remaining binding of `COc1cccc(CNC(=O)c2nc3scc(COCc4ccc(C(=O)O)cc4)c3c(=O)[nH]2)c1` is reported as 88.3% (EGFR L858R; cell-free assay, competition with immobilised ligand; 1 µM).
`CNC(=O)[C@@H]1CC[C@@H](n2c(-c3ccc4cnccc4c3)nc3ccc(C(=O)NCc4cccc(C(N)=O)c4)cc32)C1` has a remaining binding of 100% (EGFR del747-752/P753S; binding, competition with immobilised ligand; 1 µM).
The remaining binding of `COc1ncc2cc3ccccc3nc2c1C#N` is reported as 96% (EGFR del752-759; cell-free assay, competition with immobilised ligand; 5 µM).
`O=C(NCCCN1CCOCC1)c1ccc(Nc2nccc(-c3cc4ccccc4s3)n2)cc1` gave a remaining binding of 87% (EGFR; binding, competition with immobilised ligand; 1 µM).
With `CCN(CC)Cc1cc(Nc2ccnc3cc(Cl)ccc23)ccc1O` the remaining binding was 100% (EGFR; cell-free assay, competition with immobilised ligand; 0.1 µM).
For `N[C@H]1CCN(c2nccc(-c3cnn4ncccc34)n2)C1`, the remaining binding was 93% (EGFR G719S; binding; 1 µM).
`O=C(NCCCN1CCOCC1)c1ccc(Nc2ncc(Cl)c(-c3ccc(Cl)s3)n2)cc1` has a remaining binding of 92% (Epidermal growth factor receptor (EGFR, Homo sapiens, UniProt P00533, del746-750); binding, competition with immobilised ligand; 1 µM).
`O=C(Nc1cccnn1)N1CC(C/C=C/c2cncc(Oc3ccc(C(F)(F)F)cn3)n2)C1` has a remaining binding of 100% (EGFR G719S; cell-free assay, competition with immobilised ligand; 1 µM).
With `c1cncc(-c2cccc(Nc3nccc(NC4CCCCC4)n3)c2)c1` the remaining binding was 53% (EGFR L861Q; binding, competition with immobilised ligand; 10 µM).
The remaining binding of `NS(=O)(=O)c1cc(NC(=O)Cc2ccccc2)ccc1Oc1cccc(Cl)c1` is reported as 74% (EGFR G719S; cell-free assay, competition with immobilised ligand; 1 µM).
`Cc1cnn2ncc(-c3ccnc(N(C)C)n3)c2c1` gave a remaining binding of 100% (Epidermal growth factor receptor (EGFR, Homo sapiens, UniProt P00533, G719C); binding; 1 µM).
With `Cc1cnc(Nc2ccc(C(=O)N3CCC(N4CCCC4)CC3)cc2)nc1-c1cc2ccccc2s1` the remaining binding was 59% (EGFR L858R/T790M; binding, competition with immobilised ligand; 1 µM).
`CN1CCN(c2ccc(Nc3nccc(-c4ccccc4)n3)cc2C(F)(F)F)CC1` has a remaining binding of 93% (EGFR L858R/T790M; binding; 10 µM).
With `CN(C)c1nccc(-c2cnn3ncccc23)n1` the remaining binding was 100% (EGFR L858R/T790M; binding; 1 µM).
`O=C(c1ccc(Nc2ncc(Cl)c(-c3ccc(Cl)s3)n2)cc1)N1CCC(N2CCCC2)CC1` has a remaining binding of 100% (EGFR del747-750/T751S; binding, competition with immobilised ligand; 1 µM).
`CN(C)C(=O)Cn1cc(-c2nc([C@@](C)(c3ccc(-c4cnc(N)nc4)cc3)C3CC3)no2)cn1` has a remaining binding of 93% (EGFR; cell-free assay, competition with immobilised ligand; 1 µM).
With `COc1ccnn2ncc(-c3ccnc(N(C)C)n3)c12` the remaining binding was 97% (EGFR L861Q; binding; 1 µM).
With `CC(C)(C)c1ccc(-c2nc(CBr)nn2-c2cccc(O)c2)cc1` the remaining binding was 85% (EGFR; cell-free assay, competition with immobilised ligand; 10 µM).
`c1cnn2ncc(-c3ccnc(N4CCC45COC5)n3)c2c1` has a remaining binding of 100% (EGFR; binding; 1 µM).
For `COc1ccc2c(c1)O[C@H](c1ccc(OC)c(OC)c1)C[C@@H]2NC(=O)C1(c2ccc3c(c2)OC(F)(F)O3)CC1`, the remaining binding was 100% (EGFR L858R; cell-free assay, competition with immobilised ligand; 1 µM).
The remaining binding of `COc1cnc(Nc2cccc(S(N)(=O)=O)c2)nc1N1CCN(c2ccccc2)C(=O)C1` is reported as 100% (EGFR del752-759; binding, competition with immobilised ligand; 1 µM).
For `C[C@@H]1CCN(c2nccc(-c3cnn4ncccc34)n2)C1`, the remaining binding was 88% (EGFR del752-759; binding; 1 µM).
`CCN1CCN(Cc2ccc(C(=O)Nc3ccc(C)c(Oc4ccc5c(c4)CC(=O)N5)c3)cc2C(F)(F)F)CC1` gave a remaining binding of 100% (EGFR; binding, competition with immobilised ligand; 1 µM).
